# Source: PubChem
# S1P3 antag: blocks the human S1P3 receptor; 170,000 compounds, 0.27% hits; Q99500; inhibition, % at 4.98 µM; CHO S1P3 NFAT-BLA reporter, FRET fluorescence, antagonist mode;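 active means inhibition above the plate cutoff, the mean inhibition of test wells on that plate plus 3 SD, cut at about 28% in these data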;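 further: cells challenged with S1P at its EC80 of 0.8 µM; blue over green emission ratio from cleaved BLA substrate after 4 h stimulation; 0% = S1P-stimulated wells and 100% = unstimulated DMSO-only wells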
# S1P4 antagonist: blocks the human S1P4 receptor. O95977. S1P4-expressing cells, antagonist mode, reporter read-out. inhibition, % at 4.98 µM. 220,000 compounds, 0.26% hits. AID 1510; in the data active means inhibition above about 29%;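 further: 0% = wells stimulated with agonist and 100% = vehicle wells without agonist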
# Target sequence (O95977 whole entry, looked up): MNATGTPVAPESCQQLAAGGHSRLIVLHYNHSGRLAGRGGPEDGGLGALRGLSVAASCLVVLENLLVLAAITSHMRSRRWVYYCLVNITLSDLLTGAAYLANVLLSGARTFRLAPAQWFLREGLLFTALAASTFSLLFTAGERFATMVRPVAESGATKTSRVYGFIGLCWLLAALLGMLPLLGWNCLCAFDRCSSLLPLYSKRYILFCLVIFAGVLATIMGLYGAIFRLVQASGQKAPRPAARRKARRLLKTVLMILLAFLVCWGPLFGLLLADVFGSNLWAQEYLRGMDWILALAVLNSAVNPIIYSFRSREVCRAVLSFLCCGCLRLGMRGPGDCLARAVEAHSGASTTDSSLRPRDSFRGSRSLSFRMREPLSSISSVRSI
# Lmaj promast: inhibitors of Leishmania major promastigote growth | Leishmania major promastigotes, resazurin fluorescence viability | inhibition, % at 10 µM | 200,000 compounds, 9% hits; in the data active means inhibition above about 50%;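 further: promastigotes grown with compound for 44 hours at 28 °C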
# S1P4 ag: agonists of human S1P4 receptor. O95977. S1P4-expressing cell line, agonist reporter assay. activation, % at 4.98 µM. 220,000 compounds, 0.35% hits; in the data active means activation above about 11%;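 further: 0% = DMSO vehicle and 100% = reference agonist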
# Mdm2 ligase inh: inhibitors of human Mdm2 E3 ubiquitin ligase | cell-based MDM2 ubiquitination luciferase reporter, 2 h; 0 = plate control, 100 = twice control, blank-subtracted | signal enhancement, % at 5 µM | 210,000 compounds, 0.11% hits;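 active means signal enhancement of 30% or more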;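 further: luminescence tracks abundance of the self-degrading MDM2-luciferase fusion protein; higher signal means inhibition of MDM2 E3 ligase activity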
#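 Assay system: stable mammalian line carrying autodegrading MDM2–luciferase fusion reporter; amount: 2000 cells seeded into each well; buffer or medium: DMEM; benchmarks: plate control and blank wells; signal: luciferase luminescence; timing: 2 h compound exposure at 37 °C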
# * hit, by the source's call; / = no result shown. Shown is part of a subset that was picked to be rich in hits.
SMILES,S1P3 antag,S1P4 antagonist,Lmaj promast,S1P4 ag,Mdm2 ligase inh
CCOC(=O)c1sc2nc(NC(=O)C(C)(C)C)sc2c1C,24.4,7.3,65.0*,4.1,-18.4
OCC1(Cc2ccc(Cl)cc2)CCN(Cc2ccc3nsnc3c2)CC1,0.8,-15.7,88.4*,-0.1,13.6
CCOC(=O)C(C)Sc1nc2c(c(-c3cccs3)c1C#N)CCC2 (stereo unspecified),-7.3,-11.7,54.5*,2.2,-9.4
CCN1C(=O)C(CC(=O)Nc2ccc(OC)cc2)N(CCc2ccc(OC)cc2)C1=S (stereo unspecified),-0.1,2.6,36.5,-0.6,-13.9
C/C(=N\Nc1ncc(Cl)cc1Cl)c1ccccn1,-14.4,-11.6,100.5*,-0.8,-67.5
CCOC(=O)c1c(C)sc2c1N(C(C)=O)c1cc(Cl)ccc1S2,/,-3.9,23.3,-1.2,-20.7
CC(=O)N(CCS(=O)(=O)c1ccc(Cl)cc1)Cc1cccs1,-6.5,-1.1,/,-0.5,-25.2
Cc1ccc(CSCC(=O)NCc2cccs2)cc1,-10.8,1.2,-2.5,-0.7,-37.4
Cc1cccc(NC(=O)CSc2nnc(CNC(=O)c3ccc(S(=O)(=O)N(C)C)cc3)n2-c2ccc(F)cc2)c1,11.2,-22.7,-7.5,-0.7,-24.7
Cc1cc(C)n2nc(SCCC(=O)NCc3ccccc3)nc2n1,-8.1,-5.0,5.5,-1.0,-9.0
N#C/C(=C\c1cn(Cc2ccccc2)c2ccccc12)C(=O)NCc1ccco1,-8.8,-2.2,51.1*,0.0,-5.4
COc1ccccc1NS(=O)(=O)c1cc(NC(=O)c2cccs2)ccc1N1CCCCC1,5.3,6.5,43.5,0.8,-8.1
Nc1nnnn1NCc1cccc(OCc2ccccc2)c1,20.3,-18.8,1.1,-2.6,-5.9
COc1ccc(C(CC(=O)Nc2cc(OC)cc(OC)c2)n2cccc2)cc1 (stereo unspecified),-3.9,-17.8,96.0*,2.1,-1.0
COc1cccc(C(=O)C2CCCN(Cc3cccn3-c3cccnc3)C2)c1 (stereo unspecified),-7.2,3.0,88.7*,-0.3,-22.5
O=C(Nc1ccc2oc(-c3cccnc3)nc2c1)c1ccc([N+](=O)[O-])o1,4.2,10.9,100.1*,-0.4,-1.9
CC1CCCCC1NC(=O)/C(C#N)=C/c1ccccc1F (stereo unspecified),0.5,8.2,100.2*,0.1,15.6
S=C(NCCCc1ccccc1)Nc1ccc(Cl)cc1,-5.5,1.6,90.2*,1.2,-15.1
CCC1CCCN1Cn1cnc2c([nH]c3ccc(OC)cc32)c1=O (stereo unspecified),3.0,-8.1,66.1*,1.8,-15.2
COc1ccc(NC(=S)Nc2ccc(C)c(S(=O)(=O)N3CCCCC3)c2)cc1,-13.4,-2.0,76.3*,0.8,-24.9
COc1ccc(-c2nn(-c3ccccc3)cc2/C=N/NC(N)=S)cc1OC,-5.2,-13.1,80.5*,-1.4,-5.7
NS(=O)(=O)c1ccc(CNC(=O)c2scc3c2CCCC3)cc1,-7.9,0.0,10.3,1.9,-3.0
CC(C)(C)NCc1cccn1-c1sc2c(c1C#N)CCCC2,21.2,-19.4,78.4*,0.6,-28.6
CN(C)/C=N/S(=O)(=O)c1cccn1-c1ncc(C(F)(F)F)cc1Cl,-10.1,-6.2,0.8,0.5,-11.9
Cc1nc2ccccc2c(=O)n1NC(=O)CCC(=O)O,-12.1,-4.6,0.8,-2.1,-8.6
SMILES,S1P3 antag,S1P4 antagonist,Lmaj promast,S1P4 ag,Mdm2 ligase inh
COc1ccc(CNCc2ccco2)cc1OCc1ccccc1,/,6.3,99.8*,-2.2,-4.9
O=C(O)c1cc2ncc(CCO)cn2n1,-7.8,-0.1,-0.7,-1.6,0.2
CCNc1c(NCC)c(=O)c1=O,8.2,13.8,/,-1.2,-3.7
C/C(=C\c1ccccc1)C(=O)Nc1ccc(S(=O)(=O)Nc2ncccn2)cc1,1.9,-4.4,-8.5,0.0,-4.0
Nc1c(Cl)ncnc1NCC(O)CO (stereo unspecified),-24.1,-9.3,/,-0.1,0.1
Cc1ccc(N2CCN(C(=O)c3ccccc3NC(=O)C3CC=CCC3C(=O)O)CC2)cc1 (stereo unspecified),/,1.7,-8.3,-0.1,-8.0
COCCCNCCCOc1ccc(C(C)(C)c2ccccc2)cc1,5.8,-16.6,99.2*,-0.1,-13.1
c1ccc(N2CCN(Cc3cn4cccnc4n3)CC2)cc1,-21.1,-8.8,-5.4,0.4,-14.2
CCOc1nc(-c2ccccc2O)nc2ccccc12,-16.0,-4.7,-6.1,1.1,-6.9
CCC1C/C(=C\c2cccnc2)C(=O)/C(=C/c2cccnc2)C1 (stereo unspecified),-7.9,6.8,100.4*,-1.6,19.4
Cn1cc(CN2CCCC(C(=O)c3cc(F)ccc3F)C2)c2ccccc21 (stereo unspecified),1.9,-7.6,87.9*,0.7,1.9
NC(=O)c1cc2cc([N+](=O)[O-])ccc2oc1=O,-2.7,-14.0,-2.4,-0.1,3.7
O=C(/C=C/c1c(Cl)cccc1Cl)n1cccn1,/,-11.8,-1.1,-0.9,-4.8
COc1cc(/C=N/n2nnnc2N)ccc1OCc1c(C)no[n+]1[O-],6.0,-7.6,54.2*,-0.5,-2.2
Clc1ccc(-c2nc3cnccn3c2Nc2ccc3c(c2)OCO3)cc1,/,12.0,30.3,-2.8,-7.9
CC(C)(C)n1nnnc1SCC(=O)Nc1nn(-c2ccccc2)nc1C(N)=O,0.2,-30.2,3.9,6.7,-6.8
CCOC(=O)c1cc(C(=O)OCC)cc(-n2c(C)cc(C(=O)CN3CCOCC3)c2C)c1,-25.9,5.7,93.1*,0.0,-11.7
CCOC(=O)Cc1cnc(NC(=O)CSc2nc(C)c(CC)c(=O)[nH]2)s1,7.1,-1.5,-1.5,0.3,/
C=CCNCCOCCOc1ccc(Cl)cc1C(C)(C)C,-9.1,-1.1,99.5*,-0.1,2.2
Cc1nn(C(C)C(=O)NCc2cccs2)c(C)c1[N+](=O)[O-] (stereo unspecified),-7.4,-3.5,1.1,0.6,-19.4
COc1cccc(C(=O)N(Cc2cc3cc(C)ccc3[nH]c2=O)CC2CCCO2)c1 (stereo unspecified),-19.0,2.2,75.1*,0.0,-23.4
Cc1cc(C)n(-c2cc(N3CCN(S(=O)(=O)c4ccc(C)c(C)c4)CC3)ccc2[N+](=O)[O-])n1,/,2.9,-7.0,0.3,-17.7
Cc1nn(Cc2ccccc2)c(Cl)c1C(=O)OCC#N,-15.3,-15.0,-7.7,-0.4,-2.1
CC(C)NCCCCOc1ccccc1-c1ccccc1,0.8,-3.6,97.7*,-0.3,-8.9
O=S(=O)(Nc1ccc2c(c1)nc1n2CCN(Cc2ccccc2)C1)c1ccc(Cl)cc1,2.9,0.0,96.9*,-1.3,1.2
